Experiment: Toxicity liver stage against HepG2, at 10uM
Type: cell-based
Set-up: test concentration 10 uM, cell line HepG2-A16-CD81EGFP
Settings: human, HepG2-A16-CD81EGFP cells; read-out: INHIBITION
How it was run: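 Uninfected HepG2-A16-CD81EGFP cells, 3 × 10^3 per well, 1536-well, plated on prespotted compound at 10 μM final, parasite-free screening media added to match infected plates; puromycin 10 μM positive, DMSO 0.5% negative; run in parallel with 48 h PbLuc assay at 37 °C, 5% CO2; viability by CellTiter-Glo luminescence, normalized to controls.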

Row | SMILES | cytotoxicity at 10 µM [%]
1 | O=C(NCCCN1CCOCC1)c1ccc(Cl)cc1Cl | -3.64
2 | CCCN1CCC(NC(=O)Nc2ccc(OC)c(OC)c2)CC1 | -13.4
3 | Cn1cnc2nc3n(c2c1=O)CCC3 | -0.409
4 | CC(=O)NC[C@@H]1C=C(C)[C@H](CC(=O)NCCN(C)C)C[C@H]1C(C)C | 0.939
5 | CCSc1ncccc1C(=O)NCc1ccc(N(C)C)cc1 | 4.36
6 | CC(=O)N1N=C(c2cccs2)OC1C(=O)Nc1ccccc1 (stereo not drawn) | -5.58
7 | CCc1c(O)nc(SCC(=O)c2ccccc2)n(-c2ccccc2)c1=O | 3.19
8 | NC(=O)Cn1c(CO)cnc1SCc1ccccc1Cl | 0.252
9 | COc1ccc(CNC(=O)NCC(O)(c2cccs2)C2CC2)cc1 (stereo not drawn) | 0.227
10 | Cc1noc(CNC(=O)CN(C)c2nc3ccccc3s2)n1 | -2.43
11 | O=C(C1CCC1)N1CCO[C@@H]2CNC[C@@H]21 | 1.44
12 | CC(C)C(=O)N1CCN(S(C)(=O)=O)CC2(CC(=O)N(C)C2)C1 (stereo not drawn) | 8.91
13 | CC1c2ncc(Cn3cncn3)n2CCN1C(=O)[C@H]1CCCO1 (stereo partly drawn) | -4.12
14 | CN(C)CCNC(=O)c1cc2c(s1)CCN2S(C)(=O)=O | 0.705
15 | O=S(=O)(NC1=NCN(CCc2ccccc2)CN1)c1ccc(F)cc1 | 3.47
16 | O=C(C1CCC1)N1CCC2(COCc3cnc(N4CCOCC4)nc32)C1 (stereo not drawn) | -11.8
17 | Cc1ccc2nnc(C(=O)NCC3CCCC3)nc2c1 | 6.47
18 | COc1cc(CCC(=O)N2CCC(c3cc4nccnc4[nH]3)CC2)on1 | 3.67
19 | CC(C)N1CCCC(Cc2nccnc2Cl)C1 (stereo not drawn) | -3.22
20 | CC[C@@H](Cn1ncc2ccccc2c1=O)NC(=O)c1cnccn1 | 6.4
21 | O=C(Cc1cccnc1)N1CC(Cc2nccc3cc[nH]c23)C1 | 4.87
22 | CCC(CC)N1CCC(c2[nH]ncc2S(C)(=O)=O)C1 (stereo not drawn) | -3.51
23 | Cc1cccc(N2CCCC2c2nc(C)ncc2CN(C)C)n1 (stereo not drawn) | -2.17

Row | SMILES | cytotoxicity at 10 µM [%]
24 | CC(C)(C)c1nnc2n1C(C(=O)N1CCOCC1)CC2 (stereo not drawn) | 1.52
25 | Cc1cc(CN2CCN(Cc3ccccc3F)CC2)no1 | 4.51
26 | CC(Cc1ccco1)NS(=O)(=O)N1CCCCCC1 (stereo not drawn) | 2.29
27 | Cn1nc(C(=O)NC2(c3ccccc3)CCC2)ccc1=O | 1.42
28 | COc1ccc(F)cc1CN(CC(N)=O)C(C)C | -1.68
29 | CCC1CN(CCNS(C)(=O)=O)c2ccccc2O1 (stereo not drawn) | -2.67
30 | CCc1ocnc1C(=O)N1CCC2(CC1)OCC(C)O2 (stereo not drawn) | 4.44
31 | CNC(=O)c1cc(NC(=O)NC(C)CCc2cccn2C)ccc1F (stereo not drawn) | -2.01
32 | CCCC(=O)N1CCC2(CC1)OCCO2 | 5.22
33 | CS(=O)(=O)CCOc1nc(-c2ccccc2Cl)no1 | -11.2
34 | CN(Cc1ccncc1)C(=O)NC1CCS(=O)(=O)C1 (stereo not drawn) | -2.94
35 | Cc1nc(CNC(=O)Nc2cc(C(F)(F)F)c[nH]c2=O)cs1 | 0.868
36 | COCc1csc(NC(=O)NCc2ccccn2)n1 | 11.3
37 | CN(C)C(=O)C1CCCN1CCCNC(=O)Cc1ccccc1F (stereo not drawn) | 0.646
38 | Cc1ncc2c(n1)CCN(C(C(N)=O)c1ccccc1)C2 (stereo not drawn) | -2.62
39 | CCN(CC)C(=O)Cc1csc(C(C)C)n1 | -1.55
40 | CC(C)(C)n1nc(C2CC2)cc1C(=O)NCC1(C(N)=O)CCOCC1 | -11.1
41 | CC(C)c1nn(C)c(N(C)C)c1CNC1CCCCNC1=O (stereo not drawn) | 2.91
42 | CC(C)(CNc1c(C#N)cnc2ccc(Cl)cc12)C(N)=O | 9.19
43 | CN(C)C(CNC(=O)c1[nH]nc(C2CC2)c1Br)C1CC1 (stereo not drawn) | -4.14
44 | CC(c1nc(C(C)(C)C)no1)S(=O)(=O)CC(=O)N1CCCC1 (stereo not drawn) | -2.21
45 | COc1ccccc1C(C)CNC(=O)c1[nH]ncc1Br (stereo not drawn) | 18.1
46 | CC(=O)NCC1CCCN(C(=O)Cc2c(C)noc2C)C1 (stereo not drawn) | 17.4

Row | SMILES | cytotoxicity at 10 µM [%]
47 | CCc1nc2n(n1)CCCC2NC(=O)Nc1ccc(F)cc1C#N (stereo not drawn) | -0.802
48 | Cc1cc(Br)ccc1NCc1ccc(C(=O)N(C)C)[nH]1 | 5.68
49 | CCS(=O)(=O)NCCNC(=O)c1cc(Cl)c2c(c1)OCCCO2 | 5.98
50 | CCN(CC)C(=O)CCNC(=O)Cc1nc(-c2ccco2)oc1C | 26.8
51 | COc1ccc(NC(=O)CNc2ccc(Br)cc2F)cc1 | 0.795
52 | CC(O)CN1CCN(C(=O)c2cc3ccccc3c(=O)[nH]2)CC1 (stereo not drawn) | -2.64
53 | Cn1cc(-c2cnc(-c3ccnn3C)nc2)cc1C(=O)N1CCCC1 | 4.55
54 | Cc1nccc([C@H]2C[C@@H]3CCN(C(=O)c4c(C)noc4C)C[C@H]3O2)n1 | -83.3
55 | O=C(NCCc1nccs1)C1CCCN(Cc2ccco2)C1 (stereo not drawn) | 1.5
56 | Cc1nc2cc(CNC(=O)C3CC(=O)N(CCN(C)C)C3)ccc2n1C (stereo not drawn) | -4.31
57 | Cc1ccccc1CN(CCN(C)C)Cc1ccc(C(=O)O)cc1 | -1.6
58 | CC(C)[C@H]1COC(=O)N1Cc1noc(-c2ccccc2)n1 | 5.01
59 | CN(CCc1cn[nH]c1)Cc1nc(Cc2cccc(F)c2)no1 | -1.53
60 | CC(C)[C@@H]1CN(Cc2ccccc2C#N)C[C@H]1NC(=O)N(C)C | -12.3
61 | O=C1CCC2(CCN(CCSc3ccccc3)CC2)CN1CCCO | 2.09
62 | CN(C)CCNc1cc(-c2ncccn2)c2cc[nH]c2n1 | 6.39
63 | O=C(CC1=CSC2=NCCCN12)N1CCCCCC1c1ccco1 (stereo not drawn) | 10
64 | CC(c1ccc2c(c1)OCCO2)N(C)C(=O)c1ccnnc1 (stereo not drawn) | 0.94
65 | CCNc1ncc(C(=O)NCCc2ccc(C)c(C)c2)cn1 | -5.1
66 | CCC/C=C/c1ccc(CN2CCCC2)cn1 | -16.1
67 | Cc1ccc([C@@H]2CN(C(=O)c3ccoc3C)C[C@H]2NC(=O)C2CC2)cc1 | 4.22
68 | COC(=O)C(CO)NC(=O)c1cn(Cc2ccccc2F)nn1 (stereo not drawn) | -1.14
69 | CCC(C(=O)NC1CCCCC1)n1ccc2ncccc2c1=O (stereo not drawn) | 2.17

Row | SMILES | cytotoxicity at 10 µM [%]
70 | O=C(NCCc1c[nH]cn1)C1CCCN(C2CCOCC2)C1 (stereo not drawn) | 1.58
71 | Cc1nc2c(c(NC3CCN(Cc4ccccc4)CC3)n1)CCNCC2 | -6.74
72 | COCCC(=O)N1CCCC(CCC(=O)NCc2ccccc2F)C1 (stereo not drawn) | 11
73 | CNc1ncccc1C(=O)N1CCCC2(C1)C(=O)N(C)c1ccccc12 (stereo not drawn) | -5.27
74 | Cc1cc(=O)c(C(=O)N2CCCCC2c2ccc(F)cc2)c[nH]1 (stereo not drawn) | 3.71
75 | COc1ccc(OC2CCN(C(=O)CCc3n[nH]c(C)n3)CC2)cc1 | 4.66
76 | CCc1nc2ccccc2n1C(CC)C(=O)N(C)CCc1noc(C)n1 (stereo not drawn) | 3.02
77 | COc1ccc(Oc2nccc3occc23)cc1CN1CCCC1 | -24.6
78 | Cc1noc(C)c1CN(C)C(=O)c1n[nH]c(N)c1-c1ccccc1 | -7.46
79 | O=C(c1ccc(CNC2CCSC2)cc1)N1CCCC1 (stereo not drawn) | -4.05
80 | CNc1ccc(CC2CCCN(C(=O)c3cncnc3C)C2)nn1 (stereo not drawn) | 5.99
81 | CCNc1cc2c(nn1)CCN(C(=O)c1cccc3c1OCO3)C2 | -9.88
82 | Cc1cnn(CCC(=O)N2CCCC(c3noc(C)n3)C2)c1 (stereo not drawn) | -3.98
83 | CN(Cc1ccco1)C(=O)CN1CCCC1Cn1cncn1 (stereo not drawn) | -24.1
84 | CCN(CC)Cc1ccc(C(=O)N2CCCC2Cn2cc(C)cn2)o1 (stereo not drawn) | -11.4
85 | Cc1nc2cc(=O)[nH]n2c(C)c1CC(=O)NCCCc1ccccc1 | -7.33
86 | CNS(=O)(=O)c1cccc(CNC(=O)c2cc(C)no2)c1 | -10.3
87 | Cc1ccc(C(=O)NC2CCN(C(=O)NCc3ccccn3)CC2)o1 | -12.2
88 | Cc1cnn(CC2CCCN2C(=O)c2n[nH]c(=O)c3ccccc23)c1 (stereo not drawn) | -21.9
89 | CCn1c(C)nnc1CN(C)C1CCN(CC2CCC2)C1 (stereo not drawn) | -11.5
90 | Cc1nc(C)n(CC2CCCN(CCC(=O)NC3CCCCC3)C2)n1 (stereo not drawn) | -3.39
91 | O=C(c1sccc1C1CC1)N1CCCN(Cc2cscn2)CC1 | -14.7
92 | CCc1nc(CN2CCOC(CN(C)c3cccnn3)C2)cs1 (stereo not drawn) | 5.35

Row | SMILES | cytotoxicity at 10 µM [%]
93 | O=C(c1cccc2ncccc12)N1CCCN(c2cccnn2)CC1 | -2.08
94 | O=C(c1cccnc1O)N1CCCN(c2cccnn2)CC1 | 6.82
95 | CN(Cc1nnc(C2CC2)o1)CC1CCCN1c1cccnn1 (stereo not drawn) | -6.54
96 | COc1ccc(CCN2CCC(N3CCN(C)C3=O)CC2)cc1 | -6.64
97 | O=C(NCCCn1ccnc1)N1CCCC1c1cccs1 (stereo not drawn) | -8.31
98 | CCn1ccnc1CN1CCN(CC(=O)NC(=O)NC2CC2)CC1 | -3.3
99 | CCSc1nnc([C@@H](N)CC(C)C)o1 | -2.39
100 | CN1C(=O)C2(CCN(Cc3cccnc3)CC2)c2cccc(F)c21 | 6.77
101 | O=C([C@@H]1CC[C@@H]2[C@@H](CCN2Cc2ccoc2)O1)N1CCCC1 | -10.2
102 | O=C(c1ccoc1)N1C[C@@H]2OCCN(c3ncccn3)[C@@H]2C1 | 5.09
103 | Cc1cncc(C(=O)N2CCC3(CC2)NC(=O)CC3c2ccccc2)c1 (stereo not drawn) | -78.1
104 | O=C(O)CN1CCC(F)(F)C2(CCN(c3ccccn3)C2)C1 (stereo not drawn) | 1.78
105 | Cn1cc2c(n1)C(CNCC1CCOCC1)OCC2 (stereo not drawn) | 6.86
106 | CS(=O)(=O)NCc1cn2c(n1)CN(Cc1ccoc1)CC2 | 7.92
107 | COCC(=O)N1CCC[C@]2(C(=O)N(C)C)CN(c3ccccn3)C[C@@H]2C1 | -10.1
108 | Cc1ccc(C(CNCc2c[nH]nc2C)N(C)C)cc1 (stereo not drawn) | 8.42
109 | CN1CC2(CCN(CC3CC3)CC2)COc2ccccc2S1(=O)=O | -0.697
110 | CS(=O)(=O)NC[C@@H]1OC[C@H]2CN(Cc3ccsc3)CC[C@H]21 | 14.3
111 | c1ccc(CN2CCC3(CC2)CCN(Cc2cccs2)C3)nc1 | 4.17
112 | CCCOc1ccc(C(=O)N2CC[C@@H]3CC[C@H](C2)N3)cc1Cl | -6.94
113 | O[C@@H]1CC(CNCc2cccc(Cl)c2)(COc2cnccn2)C[C@@H]1O (stereo partly drawn) | -3.58

Source: ChEMBL document CHEMBL4513216, “Probing the Open Global Health Chemical Diversity Library for Multistage-Active Starting Points for Next-Generation Antimalarials” (ACS Infect Dis, 2020)
